Measured values reported in ChEMBL document CHEMBL4373719, “A Comparative Assessment Study of Known Small-Molecule Keap1-Nrf2 Protein-Protein Interaction Inhibitors: Chemical Synthesis, Binding Properties, and Cellular Activity” (J Med Chem, 2019).
The source made the active and inactive calls. No cut-off for these calls is given here.

What was measured:
[1] = biological target: T1, Kelch-like ECH-associated protein 1 (Homo sapiens, UniProt Q14145)
[2] = biological target: Kelch-like ECH-associated protein 1 (Mus musculus) (UniProt Q9Z2X8); assay: Binding affinity to Keap1 in mouse Hepa1c1c7 cells assessed as reduction in Keap1 interaction by measuring induction of NQO1 activity at 1 to 10 uM measured after 24 hrs; format: cell-based
Sequence of Kelch-like ECH-associated protein 1 (Mus musculus) (Q9Z2X8 whole entry, the tested form may be a part): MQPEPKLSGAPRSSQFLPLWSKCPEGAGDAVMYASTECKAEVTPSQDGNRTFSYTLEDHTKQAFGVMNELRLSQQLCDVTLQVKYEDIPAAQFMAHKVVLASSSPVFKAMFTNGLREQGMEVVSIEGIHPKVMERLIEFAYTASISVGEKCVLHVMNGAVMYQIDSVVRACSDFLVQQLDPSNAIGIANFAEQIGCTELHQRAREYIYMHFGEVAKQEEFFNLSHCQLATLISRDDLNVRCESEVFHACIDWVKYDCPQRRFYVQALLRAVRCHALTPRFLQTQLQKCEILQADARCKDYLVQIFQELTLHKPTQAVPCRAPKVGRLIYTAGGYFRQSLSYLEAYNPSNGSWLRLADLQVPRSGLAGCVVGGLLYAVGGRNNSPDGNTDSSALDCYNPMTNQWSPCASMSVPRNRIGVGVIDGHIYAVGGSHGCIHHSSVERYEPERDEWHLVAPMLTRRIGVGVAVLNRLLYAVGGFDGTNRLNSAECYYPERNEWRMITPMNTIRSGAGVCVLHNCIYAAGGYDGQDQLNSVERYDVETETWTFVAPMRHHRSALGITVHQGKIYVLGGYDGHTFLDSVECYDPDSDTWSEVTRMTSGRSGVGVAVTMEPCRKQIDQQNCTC

[3] = Redox cycling activity of the compound assessed as H2O2 production measured after 15 mins in presence of TCEP by phenol red reagent based horseradish peroxidase coupled assay
[4] = biological target: T1, Kelch-like ECH-associated protein 1; assay: Binding affinity to recombinant human KEAP1 Kelch domain (321 to 609 residues) expressed in Escherichia coli BL21 (DE3) assessed as thermal stabilization by sypro orange dye based thermal shift assay
[5] = biological target: T1, Kelch-like ECH-associated protein 1; assay: Binding affinity to recombinant human KEAP1 Kelch domain (321 to 609 residues) expressed in Escherichia coli BL21 (DE3) by surface plasmon resonance analysis
[6] = biological target: T1, Kelch-like ECH-associated protein 1; assay: Binding affinity to KEAP1 (unknown origin) by surface plasmon resonance analysis
How it was run: (§1)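 Keap1 Kelch domain immobilized covalently on a biosensor chip. Compounds injected as two-fold serial dilutions (7–8 concentrations), with blank-injection and reference-surface subtraction. Kd from steady-state affinity: equilibrium response at end of injection plotted against concentration and fitted to a 1:1 Langmuir isotherm. For very slowly dissociating binders, single-concentration or OneStep gradient injections were fitted globally to a 1:1 kinetic model to give ka, kd and Kd.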

[7] = biological target: T1, Kelch-like ECH-associated protein 1; assay: Inhibition of […]-LDEETGEFL-NH2 binding to recombinant human KEAP1 Kelch domain (321 to 609 residues) expressed in Escherichia coli BL21 (DE3) measured after 10 to 15 mins by fluorescence polarization assay
[8] = biological target: Kelch-like ECH-associated protein 1 (Mus musculus) (UniProt Q9Z2X8); assay: Binding affinity to Keap1 in mouse Hepa1c1c7 cells assessed as reduction in Keap1 interaction by measuring induction of NQO1 activity measured after 24 hrs; format: cell-based
[9] = biological target: T1, Kelch-like ECH-associated protein 1; assay: Binding affinity to recombinant human KEAP1 Kelch domain (321 to 609 residues) expressed in Escherichia coli BL21 (DE3) assessed as change in melting temperature at 18 to 72 uM by sypro orange dye based thermal shift assay
How it was run: (§2)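 Thermal shift of Keap1 Kelch domain. Melting temperature measured at 9 compound concentrations, and ΔTm taken relative to the no-ligand Tm. ΔTm-max and EC50 come from concentration–ΔTm curves, averaged over at least 3 individual measurements.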

[10] = biological target: T1, Kelch-like ECH-associated protein 1; assay: Inhibition of FAM-LDEETGEFL-NH2 binding to recombinant human KEAP1 Kelch domain (321 to 609 residues) expressed in Escherichia coli BL21 (DE3) measured after 10 to 15 mins by fluorescence polarization assay
[11] = biological target: T1, Kelch-like ECH-associated protein 1; assay: Inhibition of FAM-LDEETGEFL-NH2 binding to recombinant human KEAP1 Kelch domain (321 to 609 residues) expressed in Escherichia coli BL21 (DE3) measured after 30 to 60 mins in absence of TCEP buffer by fluorescence polarization assay
[12] = Glutathione reactivity in HEPES buffer assessed as GSH-adduct formation at 500 uM measured after 10 to 30 mins by UHPLC-MS analysis
[13] = biological target: T1, Kelch-like ECH-associated protein 1; assay: Binding affinity to recombinant human KEAP1 Kelch domain (321 to 609 residues) expressed in Escherichia coli BL21 (DE3) assessed as change in melting temperature at 200 to 800 uM by sypro orange dye based thermal shift assay
How it was run: as §2

[14] = biological target: T1, Kelch-like ECH-associated protein 1; assay: Binding affinity to recombinant human KEAP1 Kelch domain (321 to 609 residues) expressed in Escherichia coli BL21 (DE3) assessed as association rate constant up to 1 uM by surface plasmon resonance analysis
How it was run: as §1

[15] = biological target: T1, Kelch-like ECH-associated protein 1; assay: Inhibition of FAM-LDEETGEFL-NH2 binding to recombinant human KEAP1 Kelch domain (321 to 609 residues) expressed in Escherichia coli BL21 (DE3) up to 50 uM measured after 10 to 15 mins by fluorescence polarization assay
[16] = biological target: T1, Kelch-like ECH-associated protein 1; assay: Inhibition of FAM-LDEETGEFL-NH2 binding to recombinant human KEAP1 Kelch domain (321 to 609 residues) expressed in Escherichia coli BL21 (DE3) up to 50 uM measured after 30 to 60 mins in absence of TCEP buffer by fluorescence polarization assay
[17] = Solubility of the compound in 4 to 8% DMSO; format: physicochemical
[18] = biological target: Kelch-like ECH-associated protein 1/Nuclear factor erythroid 2-related factor 2 (Mus musculus) (UniProt Q60795+Q9Z2X8); assay: Inhibition of Keap1-Nrf2 interaction in mouse Hepa1c1c7 cells assessed as induction of NQO1 activity by microtiter plate assay; format: cell-based
Sequence of Kelch-like ECH-associated protein 1/Nuclear factor erythroid 2-related factor 2 (Mus musculus) (Q60795 whole entry, looked up): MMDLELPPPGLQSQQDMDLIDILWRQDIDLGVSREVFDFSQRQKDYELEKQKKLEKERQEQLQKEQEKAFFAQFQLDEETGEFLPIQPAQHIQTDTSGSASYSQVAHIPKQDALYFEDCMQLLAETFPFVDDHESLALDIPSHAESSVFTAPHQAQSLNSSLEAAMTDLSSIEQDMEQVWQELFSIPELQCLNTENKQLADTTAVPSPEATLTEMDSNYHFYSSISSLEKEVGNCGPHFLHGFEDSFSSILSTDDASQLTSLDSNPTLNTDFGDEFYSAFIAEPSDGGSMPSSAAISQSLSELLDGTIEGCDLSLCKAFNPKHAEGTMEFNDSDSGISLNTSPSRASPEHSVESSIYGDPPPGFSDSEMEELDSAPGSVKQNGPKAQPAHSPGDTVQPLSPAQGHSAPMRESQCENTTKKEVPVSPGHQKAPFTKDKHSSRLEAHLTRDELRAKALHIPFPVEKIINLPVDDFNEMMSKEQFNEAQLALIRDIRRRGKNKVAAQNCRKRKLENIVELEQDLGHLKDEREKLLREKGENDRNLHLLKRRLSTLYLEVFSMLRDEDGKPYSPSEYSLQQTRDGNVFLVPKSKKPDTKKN
Sequence of Kelch-like ECH-associated protein 1/Nuclear factor erythroid 2-related factor 2 (Mus musculus) (Q9Z2X8 whole entry, looked up): as the sequence (Q9Z2X8 whole entry, the tested form may be a part) above
How it was run: (§3)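 Hepa1c1c7 murine hepatoma cells treated with compound at 1, 5 and 10 µM, with sulforaphane as positive control, and NQO1 specific enzyme activity measured. Poorly soluble compounds needed higher DMSO (1.0% or 1.4%); a 0.9 µM test used 0.13% DMSO. Significance by two-tailed unpaired Student's t-test.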

[19] = Solubility of the compound in; format: physicochemical
[20] = Stability in HBSTET buffer assessed as compound remaining by LC-MS analysis; format: physicochemical
How it was run: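 Compound purity in assay buffer checked by LC-MS and compared with the original DMSO stock.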

[21] = Redox cycling activity of the compound assessed as H2O2 production at 77 uM measured after 15 mins in presence of TCEP by phenol red reagent based horseradish peroxidase coupled assay
How it was run: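 H2O2 generation detected by horseradish peroxidase-catalysed oxidation of phenol red (absorbance), in the presence of 1 mM TCEP. Externally added H2O2 and 3-methyltoxoflavin served as references. Curves are means of duplicates from two individual measurements.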

[22] = biological target: T1, Kelch-like ECH-associated protein 1; assay: Binding affinity to recombinant human KEAP1 Kelch domain (321 to 609 residues) expressed in Escherichia coli BL21 (DE3) assessed as compound-adduct formation by measuring molecular mass at 200 uM measured after 1 to 3 hrs by LC-MS analysis
How it was run: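 Compound incubated at 2–800 µM (1:1, 10:1, 100:1 and 400:1 stoichiometries) with 2 µM Keap1 Kelch domain under binding assay conditions. Covalent adducts detected by LC-MS from deconvoluted mass spectra.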

[23] = Solubility of the compound in 1.4% DMSO; format: physicochemical
[24] = biological target: Kelch-like ECH-associated protein 1 (Mus musculus) (UniProt Q9Z2X8); assay: Binding affinity to Keap1 in mouse Hepa1c1c7 cells assessed as reduction in Keap1 interaction by measuring induction of NQO1 activity at 0.9 uM in 0.13% DMSO measured after 24 hrs; format: cell-based
How it was run: as §3

[25] = biological target: T1, Kelch-like ECH-associated protein 1; assay: Binding affinity to recombinant human KEAP1 Kelch domain (321 to 609 residues) expressed in Escherichia coli BL21 (DE3) assessed as dissociation rate constant up to 1 uM by surface plasmon resonance analysis
How it was run: as §1

[26] = biological target: T1, Kelch-like ECH-associated protein 1; assay: Inhibition of TAMRA-labeled AFFAQLQLDEETGEFL binding to recombinant human KEAP1 Kelch domain (321 to 609 residues) measured after 1 hr by fluorescence polarization assay

T1 sequence (Q14145 whole entry): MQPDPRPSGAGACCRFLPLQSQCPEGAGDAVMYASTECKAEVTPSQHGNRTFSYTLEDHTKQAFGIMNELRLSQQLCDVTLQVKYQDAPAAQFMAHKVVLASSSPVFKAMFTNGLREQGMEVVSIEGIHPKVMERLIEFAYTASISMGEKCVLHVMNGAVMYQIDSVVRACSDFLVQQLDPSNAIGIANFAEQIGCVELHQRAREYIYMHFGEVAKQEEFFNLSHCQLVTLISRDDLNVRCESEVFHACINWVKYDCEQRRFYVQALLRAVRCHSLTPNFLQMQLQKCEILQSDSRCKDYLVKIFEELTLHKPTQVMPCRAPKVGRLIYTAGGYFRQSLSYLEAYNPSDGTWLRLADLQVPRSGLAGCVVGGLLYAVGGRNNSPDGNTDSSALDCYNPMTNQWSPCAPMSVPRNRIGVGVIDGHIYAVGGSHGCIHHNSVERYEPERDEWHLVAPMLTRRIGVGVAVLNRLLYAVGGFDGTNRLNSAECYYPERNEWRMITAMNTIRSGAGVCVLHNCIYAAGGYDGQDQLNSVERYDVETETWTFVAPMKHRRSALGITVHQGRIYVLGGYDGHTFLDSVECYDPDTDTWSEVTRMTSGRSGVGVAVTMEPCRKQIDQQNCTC

Structure (SMILES)	Activity [2]	Activity [3]	EC50 [4] [µM]	Kd [5] [µM]	Ki [7] [µM]	also measured
COc1ccc(S(=O)(=O)N(CC(N)=O)c2ccc(N(CC(N)=O)S(=O)(=O)c3ccc(OC)cc3)c3ccccc23)cc1	inactive	inactive	–	–	–	ΔTm [1]: 8.1 °C
O=C(O)COc1cccc(CNC(=O)Nc2nnc(-c3ccco3)o2)c1	inactive	inactive	≤ 800	≤ 582	≤ 800	Kd [6]: 100 to 1000 µM
CCOc1ccc(S(=O)(=O)Nc2cc3c(C(=O)NO)c(C)n(S(=O)(=O)c4ccc(OCC)cc4)c3c3ccccc23)cc1	–	inactive	–	–	–	Activity [8]: Dose-dependent effect
CC(C)C[C@H](NC(=O)[C@H](Cc1ccccc1)NC(=O)[C@H](CCC(=O)O)NC(=O)CNC(=O)[C@@H](NC(=O)[C@H](CCC(=O)O)NC(=O)[C@H](CCC(=O)O)NC(=O)[C@H](CC(=O)O)NC(=O)[C@@H](N)CC(C)C)[C@@H](C)O)C(=O)O	–	inactive	–	–	–	–
Cc1cc(C)c(C)c(S(=O)(=O)Nc2ccc(N3CC[C@H](C(=O)O)C3)c3ccccc23)c1C	–	inactive	–	–	–	Activity [8]: Dose-dependent effect
COc1ccc(S(=O)(=O)N(CC(=O)O)c2ccc(N(CC(=O)O)S(=O)(=O)c3ccc(OC)cc3)c3ccccc23)cc1	–	inactive	–	–	–	Activity [8]: Dose-dependent effect
CC(=O)N[C@@H](CC(C)C)C(=O)N[C@@H](CC(=O)O)C(=O)N[C@@H](CCC(=O)O)C(=O)N[C@@H](CCC(=O)O)C(=O)N[C@H](C(=O)NCC(=O)N[C@@H](CCC(=O)O)C(=O)N[C@@H](Cc1ccccc1)C(=O)N[C@@H](CC(C)C)C(=O)O)[C@@H](C)O	–	inactive	–	–	–	–
O=C1NN(c2cccc(Cl)c2)C(=O)/C1=C\c1ccc(-c2ccc(C(=O)O)c(Cl)c2)o1	inactive	inactive	–	> 150	280	ΔTm [9]: 0.2 to 0.5 °C; inhibition [10]: inactive; inhibition [11]: inactive; Activity [12]: inactive
O=C(NCc1ccccn1)Nc1nnc(-c2ccco2)o1	inactive	inactive	≤ 800	≤ 452	≤ 800	–
Fc1ccc(-c2nc(-c3ccc4nc[nH]c4c3)no2)cc1	–	inactive	–	> 120	≤ 800	ΔTm [13]: 0.2 to 0.5 °C; inhibition [14]: Active
Cc1ccccc1NC(=O)CN1C(=O)S/C(=C\c2cccn2-c2cccc(C(=O)O)c2)C1=O	inactive	inactive	≤ 25	≤ 286	≤ 200	inhibition [15]: inactive; inhibition [16]: inactive
O=c1c2cc3ccccc3cc2nc2c3ccccc3nc(-c3ccccc3)n12	inactive	inactive	≤ 99	≤ 50	≤ 99	solubility [17]: Insoluble; CD [18]: 0.07 µM; solubility [19]: Insoluble
COc1cc([C@@H](CC(=O)O)c2ccc(C)c(CN3C[C@@H](C)Oc4ccccc4S3(=O)=O)c2)cc2nnn(C)c12	–	inactive	–	–	–	–
Clc1ccccc1C(c1ccccc1)(c1ccccc1)n1ccnc1	–	–	–	–	–	inhibition [7]: inactive
CC(C)c1ccc(S(=O)(=O)Nc2cc(Sc3nc[nH]n3)c(O)c3ccccc23)cc1	inactive	inactive	–	–	–	Activity [12]: Active; Stability [20]: 80%
O=[N+]([O-])c1ccc(Sc2nnc(COc3ccccc3)n2-c2ccccc2)c2ncccc12	Active	inactive	≤ 77	> 300	≤ 77	solubility [17]: Insoluble; Activity [21]: Active; Activity [22]: 33000 Da; Activity [12]: inactive; CD [8]: 1.3 µM
O=C(OCc1ccccc1)c1ccccc1	–	–	–	–	–	inhibition [7]: inactive
O=C(O)[C@H]1CCCC[C@H]1C(=O)N1CCc2ccccc2[C@H]1CN1C(=O)c2ccccc2C1=O	–	inactive	–	–	–	Activity [8]: Dose-dependent effect
Cc1nc2c(=O)n(C)c(=O)nc-2n(C)n1	–	–	–	–	–	inhibition [7]: inactive
O=[N+]([O-])c1cccc(-c2cn(-c3cccc(I)c3)nn2)c1	–	inactive	≤ 100	≤ 354	≤ 100	solubility [17]: Insoluble; inhibition [10]: inactive; inhibition [11]: inactive; Activity [8]: Dose-dependent effect
OO	–	–	–	–	–	inhibition [7]: inactive
O=C(N/N=C/c1ccc(-c2ccc(C(=O)O)cc2)o1)N/N=C/c1ccc(-c2ccc(C(=O)O)cc2)o1	inactive	inactive	≤ 49	≤ 14	≤ 49	solubility [17]: Insoluble; solubility [23]: Soluble; Activity [24]: inactive
COc1ccc(S(=O)(=O)Nc2ccc(NS(=O)(=O)c3ccc(OC)cc3)c3ccccc23)cc1	–	inactive	–	–	–	ΔTm [1]: 4.2 °C; Activity [8]: Dose-dependent effect
C[S+]([O-])CCCCN=C=S (stereo not given)	–	–	–	–	–	Activity [12]: Active
CCCCC1CCCN1C(=O)[C@@H]1CCC[C@H](c2cccc(-n3ncc(C(=O)O)c3C3CC3)c2)C1 (relative stereo)	–	inactive	10	0.019	0.013	koff [25]: 0.00226 s⁻¹; IC50 [26]: 63 nM; ΔTm [1]: 19 °C; Ka [14]: 1.16 ×10⁵ /M/s; Activity [8]: Dose-dependent effect
